# “Also recorded” adds a separate entry of the source. Strand notation (5' to 3'): a small letter for the sugar, then the base; units joined by * are phosphorothioate-linked, units joined directly phosphodiester-linked; [ ] holds rarer units or linkages, { } end groups; capitals alone tell only the bases. [tcDNA-N] = tricyclo-DNA nucleotide (N: the base); m = 2'-O-methyl
# Assays:
# [1] = system: Differentiated C2C12 cells; assay: Uptake of FITC-labelled ASOs with SR ligands; format: cell-based, murine; conditions: ligand pretreatment 1 h, then FITC-ASO 200 nM for 4 h
# Method in brief: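 C2C12 cells were grown in DMEM with 10% FBS, then differentiated 3-4 days in DMEM with 2% horse serum (2.5x10⁴/cm²). Cells were pretreated 1 h with scavenger-receptor ligands or control polyanions at 100 μg/ml. They were then given FITC-2'OMePS or FITC-tcDNA (200 nM) for 4 h, washed, and methanol-fixed (-20 °C, 10 min). Mean fluorescence intensity came from microscopy images; one-way ANOVA, mean ± SEM.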
# [2] = DLS analysis of ASOs in PBS; format: physicochemical; conditions: 1 mM ASO in PBS, each measured 3 times
# [3] = DLS after incubation with physiological albumin solution; format: physicochemical; conditions: equal volume BSA 4.25 g/dL in PBS, 1 h at 37 °C, diluted 10x before DLS
# [4] = biological target: T1, SCARA1 (Mus musculus, UniProt P30204); assay: Dmd exon 23 skipping; format: in vivo, mice; conditions: 10 mg/kg intravenous, 1 week, n=4, qPCR
# T1 sequence (P30204 1-351 limits assumed): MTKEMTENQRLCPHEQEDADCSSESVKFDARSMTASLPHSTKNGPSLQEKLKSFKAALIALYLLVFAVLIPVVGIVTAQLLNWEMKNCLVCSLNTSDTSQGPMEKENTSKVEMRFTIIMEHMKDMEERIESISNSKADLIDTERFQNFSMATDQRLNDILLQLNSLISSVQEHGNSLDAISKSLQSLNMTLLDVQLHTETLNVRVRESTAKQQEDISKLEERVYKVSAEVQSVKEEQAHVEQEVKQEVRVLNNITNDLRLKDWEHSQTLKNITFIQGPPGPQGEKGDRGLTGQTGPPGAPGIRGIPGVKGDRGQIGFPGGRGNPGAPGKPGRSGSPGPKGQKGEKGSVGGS
# Method in brief: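 SCARA1-/- and C57BL/6 mice (14 months old, n = 4) received 10 mg/kg peptide–PMO conjugate in 0.9% saline via tail vein. After one week, tibialis anterior, diaphragm and heart were snap-frozen. Multiplex Taqman qPCR on 25 ng cDNA used FAM primers spanning exon 20-21 and HEX primers spanning exon 23-24. Skipping percentage came from normalising exon 23-24 to exon 20-21 amplification.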
# [5] = TEM visualization of self-assembled nanoparticles; format: physicochemical; conditions: Fig. S3
# [6] = system: class A scavenger receptor subtypes (SCARAs); assay: PPMO splice-switching activity; format: cell-based, murine; conditions: for Effect of SR ligand or control on splice-switching activity of PPMO: differentiated C2C12, ligand 50 μg/ml for 1 h before PPMO 500 nM for 4 h in Opti-MEM, then 20 h, nested RT-PCR
# [7] = Zeta potential measurement; format: physicochemical
# [8] = Critical micelle concentration by dye micellization method; format: physicochemical; conditions: eosin Y 0.019 mM, absorbance at 542 nm, rounded value
# [9] = Uptake and activity comparison of fluorescently labelled ASOs; format: cell-based; conditions: Fig. S4
substance,measurement,setting,value
"2’OMe: 2’Omethyl phosphorothioate ASO 5’- GGCCAAACCUCGGCUUACCU-3’, synthesized by IDT (antisense mG*mG*mC*mC*mA*mA*mA*mC*mC*mU*mC*mG*mG*mC*mU*mU*mA*mC*mC*mU)",Uptake in the presence of fucoidin and dextran sulfates,[1],only partially inhibited
same,DLS population profile (peaks),[2],predominant peak was of singular molecules
same,DLS size of predominant peak (singular molecules),[2],around 2 nm
same,DLS particulate peaks in albumin model,[3],failed to do so
RXRRBRRXR YQFLI RXRBRXRB [Pip6a-PMO],"Exon 23-skipping activity in SCARA1 knock-out versus wild-type mice, diaphragm",[4],significantly reduced
same,"Exon 23-skipping activity in SCARA1 knock-out versus wild-type mice, heart",[4],significantly reduced
same,Nanoparticle formation and relative size by TEM,[5],spontaneously forms nanoparticles; also recorded: smaller than B-PMO nanoparticles
same,Uptake in the presence of SR ligands,[6]; Fig. S3,significantly inhibited
RXRRBRRXRRBRXB [PPMO],Zeta potential,[7]; in PBS,-1.21 ± 0.63
same,Zeta potential,[7]; in serum-free medium,-3.48 ±2.31
same,Zeta potential,[7]; in water,10 ± 2.70
same,DLS population profile (peaks),[2],"two peaks, one for singular molecules and one representing a particulate population"
same,Critical micelle concentration (CMC),[8],about 1.4 μM
same,DLS particulate peaks in albumin model,[3],high intensity particulate peaks
same,Extent of uptake relative to other chemistries,[9],several folds higher uptake than the other two chemistries
chondroitin sulfate,Effect of SR ligand or control on splice-switching activity of PPMO,[6],no effect
dextran sulfate,Effect of SR ligand or control on splice-switching activity of PPMO,[6],completely inhibited
fucoidin sulfate,Effect of SR ligand or control on splice-switching activity of PPMO,[6],completely inhibited
"tcDNA: phosphorothioated tricyclo DNA 5’-AACCTCGGCTTACCT-3’, synthesized by SYNTHENA (all [tcDNA-N], all phosphorothioate, methylation of C not given here)",Extent of uptake relative to other chemistries,[9],significantly higher than that of 2’OMe

# From article PMC6415796 (Nano letters, 2015)
